Measurements taken from ChEMBL document CHEMBL4342502, “Synthesis and Antichlamydial Activity of Molecules Based on Dysregulators of Cylindrical Proteases” (J Med Chem, 2020).
Values after ≈ are worked out from the molar mass of the structure shown. Active and inactive are the calls of the source. The rule behind the calls is not given here.

Columns and labels:
HaCaT = assay: Cytotoxicity against immortal human HaCaT cells assessed as reduction in cell viability at 50 ug/ml after 24 hrs by CCK-8 assay; assay type: cell-based
How it was run: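 HeLa 229 and HaCaT cells in DMEM with 10% FBS and 1% penicillin/streptomycin, 37 °C, 5% CO2, seeded at 5000 cells/well. Next day treated with 50 μg/mL in triplicate, with matching DMSO controls. After 24 h, CCK-8 added for 2 h; corrected absorbance read at 450 nm.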

[1] = Hepatic intrinsic clearance in human liver microsomes at 1 ug/ml measured per kg body weight up to 60 mins by LC-MS/MS analysis; assay type: ADME, Microsome; conditions: 1 h
Chlamydia trachomatis [2] = assay: Anti-chlamydial activity against Chlamydia trachomatis Serovar LGV-L2 infected in Hep2 cells assessed as reduction in chlamydial inclusion growth treated at 8 hrs post-infection and 24 hrs later re-infecting fresh Hep2 cells monolayer with infected cells and measured at 24 hrs post re-infection by immunofluorescence staining based microscopy analysis; assay type: functional, organism-based
How it was run: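 HEp-2 cells grown in DMEM with 2% L-glutamine and 10% FBS at 37 °C. Infected with C. trachomatis L2 at MOI 1, with compound added in triplicate at 8 hpi. At 24 hpi, lysates were collected in sucrose storage medium, frozen at −80 °C and passed as 10-fold dilutions onto fresh HEp-2. After 24 h, stained with goat anti-MOMP then Alexa488 secondary. IFU taken as mean inclusions across 15 fields (20x), corrected for dilution.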

Chlamydia trachomatis [3] = assay: Anti-Chlamydial activity against Chlamydia trachomatis Serovar LGV-L2 infected in Hep2 cells assessed as reduction in size and number of chlamydial inclusion at 5.2 to 50 ug/ml treated at 8 hrs post-infection and 24 hrs later re-infecting fresh Hep2 cells monolayer with infected cells and measured at 24 hrs post re-infection by immunofluorescence staining based microscopy analysis; assay type: functional, organism-based
How it was run: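 HEp-2 cells in DMEM with 10% FBS, infected with C. trachomatis L2 at MOI 1. Compounds added 8 hpi in triplicate; DMSO stocks at 50 mg/mL. At 24 hpi lysates collected in sucrose storage medium, frozen at −80 °C, and used to infect fresh HEp-2 monolayers in 10-fold dilutions. After 24 h, stained with goat anti-MOMP and Alexa488 secondary. Inclusions counted in 15 fields at 20x; IFU = mean count per field corrected for dilution.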

[4] = Drug metabolism in human liver microsomes assessed as 1-[4-[(4-chlorophenyl)methyl]piperazin-1-yl]-2-methyl-2-[[5-(trifluoromethyl)-2-pyridyl]sulfonyl]propan-1-one formation at 1 ug/ml after 10 to 60 mins by LC-MS/MS analysis; assay type: ADME, Microsome

Q: What does the source list for `CC(C)(C(=O)NCCCc1ccccc1)S(=O)(=O)c1ccc(C(F)(F)F)cc1`?
A: Activity (HaCaT): Toxic; CLH [1]: 891 mL/min/kg

Q: For `CC(C)(C(=O)N1CCN(Cc2ccc(Cl)cc2)CC1)S(=O)(=O)c1ccc(C(F)(F)F)cn1`, which inhibition (Chlamydia trachomatis [2]) is on record?
A: Dose-dependent effect

Q: What about the IC50 (Chlamydia trachomatis [2]; Serovar LGV-L2, HEp-2) of the same molecule?
A: 5.2 µg/mL (≈ 10.6 µM)

Q: And the inhibition (Chlamydia trachomatis [3])?
A: Active

Q: What about the Drug metabolism [4] of the same molecule?
A: Metabolite_Detected
